{"source": "ChEMBL document CHEMBL4428026", "about": "“Discovery of New Monocarbonyl Ligustrazine-Curcumin Hybrids for Intervention of Drug-Sensitive and Drug-Resistant Lung Cancer” (J Med Chem, 2016)", "key": {"A549 [1]": {"system": "A549", "experiment": "Antiproliferative activity against human A549 cells after 72 hrs by MTT assay", "assay_type": "functional, cell-based", "details": "A549, 72 h", "how_it_was_run": "(§1)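 Cells (A549, A549/DDP, SPC-A-1, LTEP-G-2, non-tumor bronchial epithelial HBE) were exposed in triplicate to vehicle or compound for 72 h. MTT (5 mg/mL in PBS) was then added for 4 h, formazan was dissolved in DMSO, and absorbance was read at 570 nm. IC50 values were derived from viability.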"}, "A549/CDDP [2]": {"system": "A549/CDDP", "experiment": "Antiproliferative activity against human A549/CDDP cells after 72 hrs by MTT assay", "assay_type": "functional, cell-based", "how_it_was_run": "as §1"}, "A549/CDDP [3]": {"system": "A549/CDDP", "experiment": "Induction of ROS generation in human A549/CDDP cells 2.1 to 4.2 uM after 60 mins by DHE staining-based fluorescence assay", "assay_type": "functional, cell-based", "how_it_was_run": "(§2)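 A549 or A549/DDP cells were treated in triplicate for 60 min with vehicle DMSO (0.1%, v/v) or a range of compound concentrations. Cells were stained with dihydroethidium, and intracellular ROS fluorescence was read on a microplate reader at 300 and 610 nm. Three independent experiments were run.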"}, "[4]": {"experiment": "Antiproliferative activity against human SPC-A1 cells after 72 hrs by MTT assay", "assay_type": "functional, cell-based", "details": "SPCA1, 72 h", "how_it_was_run": "as §1"}, "A549 [5]": {"system": "A549", "experiment": "Induction of ROS generation in human A549 cells 2.1 to 4.2 uM after 60 mins by DHE staining-based fluorescence assay", "assay_type": "functional, cell-based", "how_it_was_run": "as §2"}, "A549/CDDP [6]": {"system": "A549/CDDP", "experiment": "Decrease in TrxR expression in human A549/CDDP cells at 0.6 to 1.2 uM after 24 hrs by Western blot method", "assay_type": "functional, cell-based", "how_it_was_run": "(§3)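 Cells were plated at 1 × 10^6/well overnight, then treated 24 h with vehicle DMSO (0.1%, v/v) or compound (A549, 2.1 or 4.2 µM; A549/DDP, 0.6 or 1.2 µM). Lysis was at 4 °C. Lysates were run on SDS-PAGE (7.5% gel, 20 µg/lane) and immunoblotted with ECL detection; phospho-Akt Ser473 and phospho-ERK Thr202/Tyr204 were probed. Bands were normalized to GAPDH (TrxR, Trx) or β-actin. Three independent experiments were run.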"}, "A549 [7]": {"system": "A549", "experiment": "Induction of ROS generation in human A549 cells 2.1 to 4.2 uM after 60 mins by DHE staining-based fluorescence assay in presence of GSH", "assay_type": "functional, cell-based"}, "A549/CDDP [8]": {"system": "A549/CDDP", "experiment": "Induction of ROS generation in human A549/CDDP cells 0.6 to 1.2 uM after 60 mins by DHE staining-based fluorescence assay in presence of NAC", "assay_type": "functional, cell-based"}, "A549/CDDP [9]": {"system": "A549/CDDP", "experiment": "Induction of ROS generation in human A549/CDDP cells 0.6 to 1.2 uM after 60 mins by DHE staining-based fluorescence assay in presence of GSH", "assay_type": "functional, cell-based"}, "A549 [10]": {"system": "A549", "experiment": "Induction of apoptosis in human A549 cells assessed as decrease in Bcl2 expression at 2.1 to 4.2 uM after 24 hrs by Western blot method", "assay_type": "functional, cell-based", "how_it_was_run": "as §3"}, "A549/CDDP [11]": {"system": "A549/CDDP", "experiment": "Induction of apoptosis in human A549/CDDP cells assessed as decrease in Bcl2 expression at 0.6 to 1.2 uM after 24 hrs by Western blot method", "assay_type": "functional, cell-based", "how_it_was_run": "as §3"}, "A549/CDDP [12]": {"system": "A549/CDDP", "experiment": "Induction of apoptosis in human A549/CDDP cells assessed as increase in cleaved caspase 3 level at 0.6 to 1.2 uM after 24 hrs by Western blot method", "assay_type": "functional, cell-based", "how_it_was_run": "as §3"}, "A549 [13]": {"system": "A549", "experiment": "Induction of apoptosis in human A549 cells assessed as increase in cleaved PARP level at 2.1 to 4.2 uM after 24 hrs by Western blot method", "assay_type": "functional, cell-based", "how_it_was_run": "as §3"}, "A549 [14]": {"system": "A549", "experiment": "Effect on NFkappaB expression in human A549 cells at 2.1 to 4.2 uM after 24 hrs by Western blot method", "assay_type": "functional, cell-based", "how_it_was_run": "as §3"}, "A549 [15]": {"system": "A549", "experiment": "Effect on ERK expression in human A549 cells at 2.1 to 4.2 uM after 24 hrs by Western blot method", "assay_type": "functional, cell-based", "how_it_was_run": "as §3"}, "[16]": {"molecular_target": "RAC-alpha serine/threonine-protein kinase (Homo sapiens) (UniProt P31749)", "sequence (P31749 whole entry)": "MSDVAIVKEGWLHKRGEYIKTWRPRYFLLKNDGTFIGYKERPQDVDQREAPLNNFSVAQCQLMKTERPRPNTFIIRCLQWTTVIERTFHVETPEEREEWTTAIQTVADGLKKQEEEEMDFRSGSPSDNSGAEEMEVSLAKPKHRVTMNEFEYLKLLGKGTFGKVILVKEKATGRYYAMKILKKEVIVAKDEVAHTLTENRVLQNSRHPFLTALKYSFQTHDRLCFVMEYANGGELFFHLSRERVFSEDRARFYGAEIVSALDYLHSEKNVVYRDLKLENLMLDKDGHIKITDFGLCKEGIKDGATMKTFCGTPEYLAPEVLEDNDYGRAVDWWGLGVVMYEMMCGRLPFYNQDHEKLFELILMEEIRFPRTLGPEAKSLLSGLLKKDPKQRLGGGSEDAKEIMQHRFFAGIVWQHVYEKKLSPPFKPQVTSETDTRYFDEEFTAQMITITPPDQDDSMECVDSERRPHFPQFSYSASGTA", "experiment": "Inhibition of Akt phosphorylation in human A549 cells at 2.1 to 4.2 uM after 24 hrs by Western blot method", "assay_type": "cell-based", "how_it_was_run": "as §3"}, "[17]": {"molecular_target": "RAC-alpha serine/threonine-protein kinase (Homo sapiens) (UniProt P31749)", "experiment": "Inhibition of Akt phosphorylation in human A549/CDDP cells at 0.6 to 1.2 uM after 24 hrs by Western blot method", "assay_type": "cell-based", "how_it_was_run": "as §3"}, "A549 [18]": {"system": "A549", "experiment": "Inhibition of ERK phosphorylation in human A549 cells at 2.1 to 4.2 uM after 24 hrs by Western blot method", "assay_type": "cell-based", "how_it_was_run": "as §3"}, "A549/CDDP [19]": {"system": "A549/CDDP", "experiment": "Decrease in P-gp mRNA level in human A549/CDDP cells at 0.6 to 1.2 uM after 24 hrs by RT-PCR method", "assay_type": "functional, cell-based", "how_it_was_run": "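A549/DDP cells (1 × 10^6) were treated with vehicle or 0.6 or 1.2 µM compound for 24 h. Total RNA was reverse-transcribed with oligo dT primers. ABCB1 transcripts were quantified by real-time RT-PCR relative to GAPDH and expressed as fold of the 0.1% DMSO control. Three independent experiments were run.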"}, "[20]": {"molecular_target": "ATP-dependent translocase ABCB1 (Homo sapiens, UniProt P08183)", "sequence (P08183 whole entry)": "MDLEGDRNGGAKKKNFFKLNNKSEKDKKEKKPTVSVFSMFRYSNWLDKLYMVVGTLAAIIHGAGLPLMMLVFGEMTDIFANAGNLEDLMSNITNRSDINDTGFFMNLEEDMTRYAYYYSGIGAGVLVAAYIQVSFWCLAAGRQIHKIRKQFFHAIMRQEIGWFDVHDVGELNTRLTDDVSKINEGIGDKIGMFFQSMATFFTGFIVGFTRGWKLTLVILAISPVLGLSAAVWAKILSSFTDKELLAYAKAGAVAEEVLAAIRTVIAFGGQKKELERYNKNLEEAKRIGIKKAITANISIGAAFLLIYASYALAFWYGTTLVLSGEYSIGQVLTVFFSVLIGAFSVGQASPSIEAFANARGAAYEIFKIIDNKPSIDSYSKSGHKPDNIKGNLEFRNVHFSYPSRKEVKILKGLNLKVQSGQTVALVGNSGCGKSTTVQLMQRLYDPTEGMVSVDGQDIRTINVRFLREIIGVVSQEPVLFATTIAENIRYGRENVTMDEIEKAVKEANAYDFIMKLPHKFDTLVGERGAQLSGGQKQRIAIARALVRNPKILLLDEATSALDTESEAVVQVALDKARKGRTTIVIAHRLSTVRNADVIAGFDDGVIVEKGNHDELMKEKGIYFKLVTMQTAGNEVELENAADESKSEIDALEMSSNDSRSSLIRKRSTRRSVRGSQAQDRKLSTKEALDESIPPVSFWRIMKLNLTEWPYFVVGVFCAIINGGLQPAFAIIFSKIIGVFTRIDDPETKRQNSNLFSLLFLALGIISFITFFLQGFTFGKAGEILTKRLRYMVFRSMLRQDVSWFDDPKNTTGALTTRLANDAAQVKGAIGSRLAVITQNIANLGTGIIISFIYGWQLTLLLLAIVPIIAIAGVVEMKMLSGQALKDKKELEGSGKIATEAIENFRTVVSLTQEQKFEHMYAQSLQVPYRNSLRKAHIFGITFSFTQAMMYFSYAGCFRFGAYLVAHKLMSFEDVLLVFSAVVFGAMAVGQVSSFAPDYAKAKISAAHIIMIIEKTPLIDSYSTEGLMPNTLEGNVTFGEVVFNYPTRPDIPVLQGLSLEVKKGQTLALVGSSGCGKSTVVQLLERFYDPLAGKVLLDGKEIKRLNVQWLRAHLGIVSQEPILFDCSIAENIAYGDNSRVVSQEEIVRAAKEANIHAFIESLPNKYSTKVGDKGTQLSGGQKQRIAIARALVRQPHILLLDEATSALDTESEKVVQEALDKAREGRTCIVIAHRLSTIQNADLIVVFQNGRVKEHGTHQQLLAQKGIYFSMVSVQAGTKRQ", "experiment": "Inhibition of P-gp in human A549/CDDP cells assessed as accumulation of rhodamine 123 at 0.03 to 1.2 uM by flow cytometry", "assay_type": "cell-based", "how_it_was_run": "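A549/DDP cells were treated with compound (0.03-1.2 µM), with verapamil as the reference P-gp inhibitor. Intracellular rhodamine 123 accumulation was measured by flow cytometry.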"}, "[21]": {"experiment": "Acute toxicity in ICR mouse assessed as mortality at 200 to 450 mg/kg, ip measured on day 4 to 14 post treatment", "assay_type": "organism-based", "details": "in vivo", "how_it_was_run": "(§4)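 Male and female ICR mice (7 weeks), randomized, 10 per group, given one intraperitoneal dose at 200, 250, 300, 350, 400 or 450 mg/kg. Animals were watched for abnormal behaviour and deaths up to two weeks. Deaths were tallied at 1 h, 4 h, day 3 and days 4-14, with survival on day 14. LD50 was calculated with 95% confidence limits.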"}, "[22]": {"experiment": "Acute toxicity in ICR mouse assessed as mortality at 200 to 400 mg/kg, ip measured at 4 hr post treatment", "assay_type": "organism-based", "details": "in vivo", "how_it_was_run": "as §4"}, "[23]": {"experiment": "Acute toxicity in ICR mouse assessed as mortality at 450 mg/kg, ip", "assay_type": "organism-based", "details": "in vivo", "how_it_was_run": "as §4"}, "[24]": {"experiment": "Acute toxicity in ICR mouse assessed as survival at 350 mg/kg, ip measured on day 14", "assay_type": "organism-based", "details": "in vivo", "how_it_was_run": "as §4"}, "[25]": {"experiment": "Toxicity in BALB/c nude mouse xenografted with human A549/CDDP cells assessed as body weight at 20 mg/kg, ip administered daily for 15 consecutive days measured on day 1 (reference value: 19.3 +/- 1.55 g)", "assay_type": "organism-based", "details": "in vivo"}, "A549/CDDP [26]": {"system": "A549/CDDP", "experiment": "Anticancer activity against human A549/CDDP cells xenografted in BALB/c nude mouse assessed as tumor growth inhibition at 20 mg/kg, ip administered daily for 15 consecutive days measured every 3 days", "assay_type": "functional", "details": "read-out: TGI", "how_it_was_run": "(§5)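 Both sexes of athymic BALB/c nude mice (4-5 weeks) were inoculated subcutaneously with A549/DDP cells (1 × 10^7/mouse). Once tumors reached 180-200 mm3, mice were randomized (n = 8). They received ip dosing daily for 15 consecutive days, with vehicle PBS/DMSO/cremophor-EL (8:1:1). Tumors were measured by caliper and volume was taken as width2 × length/2. Growth inhibition was taken from tumor weight (w/w).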"}, "A549/CDDP [27]": {"system": "A549/CDDP", "experiment": "Anticancer activity against human A549/CDDP cells xenografted in BALB/c nude mouse assessed as tumor growth inhibition at 40 mg/kg, ip administered daily for 15 consecutive days measured every 3 days", "assay_type": "functional", "details": "15 days, read-out: TGI", "how_it_was_run": "as §5"}}, "note": "Active and inactive are the calls of the source. The calls are words filed in the database; no cut-off is given here."}
{"smiles": "COc1cc(/C=C/C(=O)/C=C/c2nc(C)c(C)nc2C)ccc1O", "values": [{"measurement": "IC50", "setting": "A549 [1]", "result": 2.19, "unit": "µM"}, {"measurement": "IC50", "setting": "A549/CDDP [2]", "result": 0.6, "unit": "µM"}, {"measurement": "Activity", "setting": "A549/CDDP [3]", "result": "Active"}, {"measurement": "IC50", "setting": "[4]", "result": 3.12, "unit": "µM"}, {"measurement": "Activity", "setting": "A549 [5]", "result": "Active"}, {"measurement": "Activity", "setting": "A549/CDDP [6]", "result": "Active"}, {"measurement": "Activity", "setting": "A549 [7]", "result": "inactive"}, {"measurement": "Activity", "setting": "A549/CDDP [8]", "result": "inactive"}, {"measurement": "Activity", "setting": "A549/CDDP [9]", "result": "inactive"}, {"measurement": "Activity", "setting": "A549 [10]", "result": "Active"}, {"measurement": "Activity", "setting": "A549/CDDP [11]", "result": "Active"}, {"measurement": "Activity", "setting": "A549/CDDP [12]", "result": "Active"}, {"measurement": "Activity", "setting": "A549 [13]", "result": "Active"}, {"measurement": "Activity", "setting": "A549 [14]", "result": "inactive"}, {"measurement": "Activity", "setting": "A549 [15]", "result": "inactive"}, {"measurement": "inhibition", "setting": "[16]", "result": "Active"}, {"measurement": "inhibition", "setting": "[17]", "result": "Active"}, {"measurement": "inhibition", "setting": "A549 [18]", "result": "Active"}, {"measurement": "Activity", "setting": "A549/CDDP [19]", "result": "Active"}, {"measurement": "inhibition (INH)", "setting": "[20]", "result": "Active"}, {"measurement": "Activity", "setting": "[21]", "result": "Non-Toxic"}, {"measurement": "Activity", "setting": "[22]", "result": "Non-Toxic"}, {"measurement": "Activity", "setting": "[23]", "result": "Toxic"}, {"measurement": "survival at 14 day", "setting": "[24]", "result": 30, "unit": "%"}, {"measurement": "Activity", "setting": "[25]", "result": 18.3, "unit": "g"}, {"measurement": "inhibition in vivo at 20 mg/kg", "setting": "A549/CDDP [26]", "result": 36, "unit": "%"}, {"measurement": "inhibition in vivo at 40 mg/kg", "setting": "A549/CDDP [27]", "result": 67, "unit": "%"}]}
